Assay results from ChEMBL document CHEMBL5576109, “Hydantoin derivative dimers as broad-spectrum antimicrobial agents against ESKAPE pathogens with enhanced killing rate and stability” (RSC Med Chem, 2024).
≈ marks a conversion by molar mass, not a printed value.

Experiments:
Escherichia coli [1] = assay: Drug resistance, ratio of MIC for Escherichia coli ATCC 25922 after 25 passages to MIC for Escherichia coli ATCC 25922 after initial exposure; type: functional
How it was run: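 Serial passage resistance selection: after each broth MIC determination, bacteria from the 1/2 MIC well were withdrawn and diluted to 1 × 10^6 CFU/mL for the next MIC measurement. Repeated for 25 passages; MIC after passage 25 compared with the initial MIC.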

Staphylococcus aureus [2] = assay: Antibacterial activity against Staphylococcus aureus ATCC 29213 assessed as reduction bacterial growth after 16 hrs by TECAN SPARK microplate reader analysis; type: functional
How it was run: (§1)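 Single colony grown overnight in 4 mL TSB at 37 °C, diluted 100-fold and grown to mid-log phase. Compounds 2-fold serially diluted in TSB and mixed 1:1 with bacteria in TSB (1 × 10^6 CFU/mL). Incubated 16 h at 37 °C, then A600 read. MIC taken as the lowest concentration giving complete growth inhibition.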

Enterococcus faecalis = assay: Antibacterial activity against Enterococcus faecalis ATCC 29212 assessed as reduction bacterial growth after 16 hrs by TECAN SPARK microplate reader analysis; type: functional; how it was run: as §1
Bacillus subtilis = assay: Antibacterial activity against Bacillus subtilis ATCC 6633 assessed as reduction bacterial growth after 16 hrs by TECAN SPARK microplate reader analysis; type: functional; how it was run: as §1
Staphylococcus aureus [3] = assay: Antibacterial activity against methicillin-resistant Staphylococcus aureus ATCC 43300 assessed as reduction bacterial growth after 16 hrs by TECAN SPARK microplate reader analysis; type: functional
How it was run: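 Broth microdilution in TSB: single colony grown overnight at 37 °C, diluted 100-fold and grown to mid-log phase. 2-fold serial compound dilutions mixed 1:1 with bacteria at 1 × 10^6 CFU/mL, incubated 16 h at 37 °C, absorbance read at 600 nm. MIC taken as lowest concentration giving complete growth inhibition.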

Escherichia coli [4] = assay: Antibacterial activity against Escherichia coli ATCC 25922 assessed as reduction bacterial growth after 16 hrs by TECAN SPARK microplate reader analysis; type: functional; how it was run: as §1
Pseudomonas aeruginosa = assay: Antibacterial activity against Pseudomonas aeruginosa CMCC 10104 assessed as reduction bacterial growth after 16 hrs by TECAN SPARK microplate reader analysis; type: functional; how it was run: as §1
Acinetobacter baumannii = assay: Antibacterial activity against Acinetobacter baumannii ATCC 19606 assessed as reduction bacterial growth after 16 hrs by TECAN SPARK microplate reader analysis; type: functional; how it was run: as §1
Klebsiella pneumoniae = assay: Antibacterial activity against Klebsiella pneumoniae ATCC 10031 assessed as reduction bacterial growth after 16 hrs by TECAN SPARK microplate reader analysis; type: functional; how it was run: as §1
[5] = Hemolytic activity in mouse red blood cells assessed as hemolysis incubated for 1 hr by TECAN SPARK microplate reader analysis; type: toxicity, cell-based, Erythrocyte; conditions: red blood cells (erythrocytes)
How it was run: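 Mouse RBCs washed three times in 1× PBS by centrifugation (3500 rpm, 10 min) and made up as a 5% v/v suspension. Incubated with 2-fold serially diluted compound in PBS for 1 h at 37 °C, then centrifuged. Supernatant diluted in PBS and A540 read. % hemolysis calculated relative to 1% Triton X-100 (100%) and PBS (0%).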

Compound | Ratio (Escherichia coli [1]) | MIC (Staphylococcus aureus [2]) [µg/mL] | MIC (Enterococcus faecalis) [µg/mL] | MIC (Bacillus subtilis) [µg/mL] | MIC (Staphylococcus aureus [3]) [µg/mL] | MIC (Escherichia coli [4]) [µg/mL] | MIC (Pseudomonas aeruginosa) [µg/mL] | MIC (Acinetobacter baumannii) [µg/mL] | MIC (Klebsiella pneumoniae) [µg/mL] | HC50 at 1 h [5] [µg/mL]
GENTAMICIN | 32 | – | – | – | – | – | – | – | – | –
CCCCCCN1C(=O)[C@H](CCCCN)N(Cc2ccc(-c3ccc(CN4C(=O)N(CCCCCC)C(=O)[C@@H]4CCCCN)cc3)cc2)C1=O | – | 1.95 (≈ 2.83 µM) | 7.81 (≈ 11.3 µM) | 1.95 (≈ 2.83 µM) | 7.81 (≈ 11.3 µM) | 1.95 (≈ 2.83 µM) | 15.6 (≈ 22.7 µM) | 3.91 (≈ 5.68 µM) | 1.95 (≈ 2.83 µM) | 32.8
CN(C)[C@@H]1C(O)=C(C(N)=O)C(=O)[C@@]2(O)C(O)=C3C(=O)c4c(O)cccc4[C@@](C)(O)[C@H]3C[C@@H]12 [TETRACYCLINE] | – | 0.98 (≈ 2.21 µM) | – | – | – | 7.81 (≈ 17.6 µM) | – | – | – | –
CCCCCCCCCCCCN1C(=O)[C@H](CCCCN)N(Cc2ccc(-c3ccc(CN4C(=O)N(CCCCCCCCCCCC)C(=O)[C@@H]4CCCCN)cc3)cc2)C1=O | – | 250 (≈ 292 µM) | – | – | – | 250 (≈ 292 µM) | – | – | – | –
CCCCCN1C(=O)[C@H](CCCCN)N(Cc2ccc(-c3ccc(CN4C(=O)N(CCCCC)C(=O)[C@@H]4CCCCN)cc3)cc2)C1=O | – | 7.81 (≈ 11.8 µM) | 31.2 (≈ 47.3 µM) | 7.81 (≈ 11.8 µM) | 15.6 (≈ 23.6 µM) | 7.81 (≈ 11.8 µM) | 62.5 (≈ 94.6 µM) | 15.6 (≈ 23.6 µM) | 62.5 (≈ 94.6 µM) | 135
CCCCCCN1C(=O)[C@H](CCCCN)N(Cc2ccc(/C=C/c3ccc(CN4C(=O)N(CCCCCC)C(=O)[C@@H]4CCCCN)cc3)cc2)C1=O | – | 3.91 (≈ 5.47 µM) | 7.81 (≈ 10.9 µM) | 7.81 (≈ 10.9 µM) | 31.2 (≈ 43.7 µM) | 31.2 (≈ 43.7 µM) | 15.6 (≈ 21.8 µM) | 15.6 (≈ 21.8 µM) | 3.91 (≈ 5.47 µM) | 43.5
CCCCCCN1C(=O)[C@H](CCCCN)N(Cc2ccc3cc(CN4C(=O)N(CCCCCC)C(=O)[C@@H]4CCCCN)ccc3c2)C1=O | – | 3.91 (≈ 5.9 µM) | 31.2 (≈ 47.1 µM) | 7.81 (≈ 11.8 µM) | 15.6 (≈ 23.6 µM) | 15.6 (≈ 23.6 µM) | 15.6 (≈ 23.6 µM) | 31.2 (≈ 47.1 µM) | 1.95 (≈ 2.94 µM) | 59.9
NCCCC[C@H]1C(=O)N(C23C[C@H]4C[C@@H](C2)C[C@@H](C3)C4)C(=O)N1Cc1ccc(-c2ccc(CN3C(=O)N(C45C[C@H]6C[C@@H](C4)C[C@@H](C5)C6)C(=O)[C@@H]3CCCCN)cc2)cc1 | – | 1.95 (≈ 2.47 µM) | 7.81 (≈ 9.9 µM) | 7.81 (≈ 9.9 µM) | 125 (≈ 158 µM) | 62.5 (≈ 79.2 µM) | 250 (≈ 317 µM) | 15.6 (≈ 19.8 µM) | 7.81 (≈ 9.9 µM) | 33.6
CCCCCCN1C(=O)[C@H](CCCCN)N(Cc2cccc(-c3cccc(CN4C(=O)N(CCCCCC)C(=O)[C@@H]4CCCCN)c3)c2)C1=O | – | 3.91 (≈ 5.68 µM) | 15.6 (≈ 22.7 µM) | 7.81 (≈ 11.3 µM) | 7.81 (≈ 11.3 µM) | 3.91 (≈ 5.68 µM) | 15.6 (≈ 22.7 µM) | 7.81 (≈ 11.3 µM) | 7.81 (≈ 11.3 µM) | 38
CCCCCCCCN1C(=O)[C@H](CCCCN)N(Cc2ccc(-c3ccc(CN4C(=O)N(CCCCCCCC)C(=O)[C@@H]4CCCCN)cc3)cc2)C1=O | – | 31.2 (≈ 41.9 µM) | 31.2 (≈ 41.9 µM) | 15.6 (≈ 21 µM) | 250 (≈ 336 µM) | 250 (≈ 336 µM) | 250 (≈ 336 µM) | 62.5 (≈ 83.9 µM) | 62.5 (≈ 83.9 µM) | –
CCCCCCN1C(=O)[C@H](CCCCN)N(Cc2ccc(CN3C(=O)N(CCCCCC)C(=O)[C@@H]3CCCCN)c3ccccc23)C1=O | – | 15.6 (≈ 23.6 µM) | 62.5 (≈ 94.3 µM) | 15.6 (≈ 23.6 µM) | 125 (≈ 189 µM) | 125 (≈ 189 µM) | 62.5 (≈ 94.3 µM) | 125 (≈ 189 µM) | 31.2 (≈ 47.1 µM) | –
CCCCCCN1C(=O)[C@H](CCCCNC(=N)N)N(Cc2ccc3cc(CN4C(=O)N(CCCCCC)C(=O)[C@@H]4CCCCNC(=N)N)ccc3c2)C1=O | – | 3.91 (≈ 5.23 µM) | 3.91 (≈ 5.23 µM) | 3.91 (≈ 5.23 µM) | 15.6 (≈ 20.9 µM) | 15.6 (≈ 20.9 µM) | 15.6 (≈ 20.9 µM) | 31.2 (≈ 41.8 µM) | 7.81 (≈ 10.5 µM) | 117
CCCCN1C(=O)[C@H](CCCCN)N(Cc2ccc(-c3ccc(CN4C(=O)N(CCCC)C(=O)[C@@H]4CCCCN)cc3)cc2)C1=O | – | 62.5 (≈ 98.8 µM) | 250 (≈ 395 µM) | 15.6 (≈ 24.7 µM) | 125 (≈ 198 µM) | 125 (≈ 198 µM) | 125 (≈ 198 µM) | 62.5 (≈ 98.8 µM) | 15.6 (≈ 24.7 µM) | –
CCCCCCN1C(=O)[C@H](CCCCN)N(Cc2ccc(CCc3ccc(CN4C(=O)N(CCCCCC)C(=O)[C@@H]4CCCCN)cc3)cc2)C1=O | – | 1.95 (≈ 2.72 µM) | 7.81 (≈ 10.9 µM) | 7.81 (≈ 10.9 µM) | 15.6 (≈ 21.8 µM) | 3.91 (≈ 5.45 µM) | 125 (≈ 174 µM) | 3.91 (≈ 5.45 µM) | 3.91 (≈ 5.45 µM) | 20.9
